Measured values: ChEMBL document CHEMBL4689842, “EUbOPEN Chemogenomics Library wave 1” (2021)

System: Fibroblast
Test: Multiplex assay against human fibroblast
Type: toxicity, cell-based
Summary of the method: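 Live cells were stained at seeding with Hoechst33342, BioTracker Green Microtubule Cytoskeleton Dye, MitoTracker Red and Annexin V Alexa Fluor 680, then imaged on a CQ1 microscope at 37°C and 5% CO2 after compound addition. CellPathfinder machine-learning gating split cells into Hoechst high-intensity objects or normal cells. Normal cells were split into healthy, pyknosed or fragmented nuclei, and pyknosed cells into mitotic or apoptotic. Tubulin, mitochondrial-mass and membrane-permeability phenotypes are per cents of healthy-nucleus cells.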

[1] = 12 h, 1 µM, compound concentration 1 uM, replicate 1
[2] = 12 h, 1 µM, compound concentration 1 uM, replicate 2
[3] = 12 h, 10 µM, compound concentration 10 uM, replicate 1
[4] = 12 h, 10 µM, compound concentration 10 uM, replicate 2
[5] = 24 h, 1 µM, compound concentration 1 uM, replicate 1
[6] = 24 h, 1 µM, compound concentration 1 uM, replicate 2
[7] = 24 h, 10 µM, compound concentration 10 uM, replicate 1
[8] = 24 h, 10 µM, compound concentration 10 uM, replicate 2
[9] = 48 h, 1 µM, compound concentration 1 uM, replicate 1
[10] = 48 h, 1 µM, compound concentration 1 uM, replicate 2
[11] = 48 h, 10 µM, compound concentration 10 uM, replicate 1
[12] = 48 h, 10 µM, compound concentration 10 uM, replicate 2

In the case of CN1CCC[C@@H]1CCO[C@](C)(c1ccccc1)c1ccc(Cl)cc1.O=C(O)/C=C/C(=O)O [CLEMASTINE FUMARATE], the “Population Apoptotic (%)” value [1] is reported as 61%, the “Population Fragmented Nuclei (%)” value [1] is reported as 35% and the “Population Healthy Nuclei (%)” value [1] is reported as 39%. For the same compound, the “Population Hoechst High Intensity Objects (%)” value [1] was 20%, the “Population Membrane Permeable-Phenotype (%)” value [1] was 13% and the “Population Mitochondria Different-Phenotype (%)” value [1] was 10%. The “Population Mitotic Cells (%)” value [1] was 38%, the “Population Normal (%)” value [1] was 79% and the “Population Pyknosed Nuclei (%)” value [1] was 24%. The “Population Tubulin-Different-Phenotype (%)” value [1] was 37%, the “Total Cell Count” value [1] was 92 and the “Population Apoptotic (%)” value [2] was 50%. The “Population Fragmented Nuclei (%)” value [2] was 15%, the “Population Healthy Nuclei (%)” value [2] was 76% and the “Population Hoechst High Intensity Objects (%)” value [2] was 1%. For the same compound, the “Population Membrane Permeable-Phenotype (%)” value [2] was 3%, the “Population Mitochondria Different-Phenotype (%)” value [2] was 6% and the “Population Mitotic Cells (%)” value [2] was 50%. For the same compound, the “Population Normal (%)” value [2] was 98%, the “Population Pyknosed Nuclei (%)” value [2] was 7% and the “Population Tubulin-Different-Phenotype (%)” value [2] was 3%. The “Total Cell Count” value [2] was 78, the “Population Apoptotic (%)” value [3] was 69% and the “Population Fragmented Nuclei (%)” value [3] was 26%. The “Population Healthy Nuclei (%)” value [3] was 43%, the “Population Hoechst High Intensity Objects (%)” value [3] was 10% and the “Population Membrane Permeable-Phenotype (%)” value [3] was 11%. For the same compound, the “Population Mitochondria Different-Phenotype (%)” value [3] was 49%, the “Population Mitotic Cells (%)” value [3] was 30% and the “Population Normal (%)” value [3] was 90%. The “Population Pyknosed Nuclei (%)” value [3] was 29%, the “Population Tubulin-Different-Phenotype (%)” value [3] was 77% and the “Total Cell Count” value [3] was 160. The “Population Apoptotic (%)” value [4] was 85%, the “Population Fragmented Nuclei (%)” value [4] was 19% and the “Population Healthy Nuclei (%)” value [4] was 41%. For the same compound, the “Population Hoechst High Intensity Objects (%)” value [4] was 21%, the “Population Membrane Permeable-Phenotype (%)” value [4] was 6% and the “Population Mitochondria Different-Phenotype (%)” value [4] was 86%. The “Population Mitotic Cells (%)” value [4] was 14%, the “Population Normal (%)” value [4] was 78% and the “Population Pyknosed Nuclei (%)” value [4] was 38%. The “Population Tubulin-Different-Phenotype (%)” value [4] was 40%, the “Total Cell Count” value [4] was 46 and the “Population Apoptotic (%)” value [5] was 63%. For the same compound, the “Population Fragmented Nuclei (%)” value [5] was 36%, the “Population Healthy Nuclei (%)” value [5] was 50% and the “Population Hoechst High Intensity Objects (%)” value [5] was 32%. The “Population Membrane Permeable-Phenotype (%)” value [5] was 20%, the “Population Mitochondria Different-Phenotype (%)” value [5] was 17% and the “Population Mitotic Cells (%)” value [5] was 36%. For the same compound, the “Population Normal (%)” value [5] was 67%, the “Population Pyknosed Nuclei (%)” value [5] was 13% and the “Population Tubulin-Different-Phenotype (%)” value [5] was 60%. The “Total Cell Count” value [5] was 118, the “Population Apoptotic (%)” value [6] was 18% and the “Population Fragmented Nuclei (%)” value [6] was 14%. For the same compound, the “Population Healthy Nuclei (%)” value [6] was 70%, the “Population Hoechst High Intensity Objects (%)” value [6] was 0% and the “Population Membrane Permeable-Phenotype (%)” value [6] was 5%. For the same compound, the “Population Mitochondria Different-Phenotype (%)” value [6] was 13%, the “Population Mitotic Cells (%)” value [6] was 81% and the “Population Normal (%)” value [6] was 99%. For the same compound, the “Population Pyknosed Nuclei (%)” value [6] was 15%, the “Population Tubulin-Different-Phenotype (%)” value [6] was 6% and the “Total Cell Count” value [6] was 107. The “Population Apoptotic (%)” value [7] was 78%, the “Population Fragmented Nuclei (%)” value [7] was 34% and the “Population Healthy Nuclei (%)” value [7] was 48%. For the same compound, the “Population Hoechst High Intensity Objects (%)” value [7] was 16%, the “Population Membrane Permeable-Phenotype (%)” value [7] was 9% and the “Population Mitochondria Different-Phenotype (%)” value [7] was 76%. For the same compound, the “Population Mitotic Cells (%)” value [7] was 21%, the “Population Normal (%)” value [7] was 83% and the “Population Pyknosed Nuclei (%)” value [7] was 17%. The “Population Tubulin-Different-Phenotype (%)” value [7] was 85%, the “Total Cell Count” value [7] was 190 and the “Population Apoptotic (%)” value [8] was 76%. The “Population Fragmented Nuclei (%)” value [8] was 21%, the “Population Healthy Nuclei (%)” value [8] was 36% and the “Population Hoechst High Intensity Objects (%)” value [8] was 12%. For the same compound, the “Population Membrane Permeable-Phenotype (%)” value [8] was 26%, the “Population Mitochondria Different-Phenotype (%)” value [8] was 86% and the “Population Mitotic Cells (%)” value [8] was 23%. The “Population Normal (%)” value [8] was 87%, the “Population Pyknosed Nuclei (%)” value [8] was 41% and the “Population Tubulin-Different-Phenotype (%)” value [8] was 26%. The “Total Cell Count” value [8] was 47, the “Population Apoptotic (%)” value [9] was 50% and the “Population Fragmented Nuclei (%)” value [9] was 46%. For the same compound, the “Population Healthy Nuclei (%)” value [9] was 45%, the “Population Hoechst High Intensity Objects (%)” value [9] was 27% and the “Population Membrane Permeable-Phenotype (%)” value [9] was 24%. For the same compound, the “Population Mitochondria Different-Phenotype (%)” value [9] was 2%, the “Population Mitotic Cells (%)” value [9] was 50% and the “Population Normal (%)” value [9] was 72%. For the same compound, the “Population Pyknosed Nuclei (%)” value [9] was 8%, the “Population Tubulin-Different-Phenotype (%)” value [9] was 42% and the “Total Cell Count” value [9] was 136. The “Population Apoptotic (%)” value [10] was 0%, the “Population Fragmented Nuclei (%)” value [10] was 48% and the “Population Healthy Nuclei (%)” value [10] was 51%. For the same compound, the “Population Hoechst High Intensity Objects (%)” value [10] was 16%, the “Population Membrane Permeable-Phenotype (%)” value [10] was 11% and the “Population Mitochondria Different-Phenotype (%)” value [10] was 14%. For the same compound, the “Population Mitotic Cells (%)” value [10] was 0%, the “Population Normal (%)” value [10] was 83% and the “Population Pyknosed Nuclei (%)” value [10] was 0%. For the same compound, the “Population Tubulin-Different-Phenotype (%)” value [10] was 50%, the “Total Cell Count” value [10] was 97 and the “Population Apoptotic (%)” value [11] was 78%. For the same compound, the “Population Fragmented Nuclei (%)” value [11] was 38%, the “Population Healthy Nuclei (%)” value [11] was 45% and the “Population Hoechst High Intensity Objects (%)” value [11] was 24%. The “Population Membrane Permeable-Phenotype (%)” value [11] was 8%, the “Population Mitochondria Different-Phenotype (%)” value [11] was 72% and the “Population Mitotic Cells (%)” value [11] was 21%. For the same compound, the “Population Normal (%)” value [11] was 75%, the “Population Pyknosed Nuclei (%)” value [11] was 15% and the “Population Tubulin-Different-Phenotype (%)” value [11] was 83%. The “Total Cell Count” value [11] was 197, the “Population Apoptotic (%)” value [12] was 75% and the “Population Fragmented Nuclei (%)” value [12] was 47%. For the same compound, the “Population Healthy Nuclei (%)” value [12] was 50%, the “Population Membrane Permeable-Phenotype (%)” value [12] was 3% and the “Population Mitochondria Different-Phenotype (%)” value [12] was 60%. The “Population Mitotic Cells (%)” value [12] was 25%, the “Population Pyknosed Nuclei (%)” value [12] was 2% and the “Population Tubulin-Different-Phenotype (%)” value [12] was 97%. For the same compound, the “Total Cell Count” value [12] was 258.
